# Assays:
# [1] = target: T1, 5-hydroxytryptamine receptor 1A (Homo sapiens, UniProt P08908); experiment: Displacement of [3H]-8-OH-DPAT from human 5HT1AR expressed in HEK293 cell membranes after 1 hr by Microbeta scintillation counting method
# T1 sequence (P08908 whole entry): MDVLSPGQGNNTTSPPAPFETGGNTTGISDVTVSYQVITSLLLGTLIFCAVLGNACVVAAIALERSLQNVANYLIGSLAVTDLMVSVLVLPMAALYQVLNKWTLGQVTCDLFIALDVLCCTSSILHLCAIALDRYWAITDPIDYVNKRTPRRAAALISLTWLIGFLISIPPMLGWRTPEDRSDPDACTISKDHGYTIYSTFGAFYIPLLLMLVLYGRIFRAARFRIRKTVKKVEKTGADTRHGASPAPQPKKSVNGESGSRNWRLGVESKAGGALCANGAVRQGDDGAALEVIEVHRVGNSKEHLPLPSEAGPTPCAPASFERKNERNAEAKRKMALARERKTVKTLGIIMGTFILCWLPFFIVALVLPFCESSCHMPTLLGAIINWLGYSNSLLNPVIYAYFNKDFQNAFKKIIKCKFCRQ
# [2] = target: 5-hydroxytryptamine receptor 7 (Homo sapiens, UniProt P34969); experiment: Displacement of [3H]-5-CT from human 5HT7BR expressed in HEK293 cell membranes after 1 hr by Microbeta scintillation counting method
# [3] = species: Homo sapiens; experiment: Selectivity ratio of Ki for human D2L receptor expressed in HEK293 cell membranes to Ki for human 5HT7BR expressed in HEK293 cell membranes; format: cell-based
# Method in brief: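 Membranes from HEK293 cells stably expressing human 5-HT1A, 5-HT7b or D2L receptors. Buffers all 50 mM Tris HCl with 4 mM MgCl2 and 0.1% ascorbate. 5-HT1A: 0.1 mM EDTA, 10 µM pargyline, 2.5 nM [3H]-8-OH-DPAT, room temperature. 5-HT7b: 10 µM pargyline, 0.8 nM [3H]-5-CT, 37°C. D2L: EDTA, NaCl, KCl, CaCl2, 2.5 nM [3H]-raclopride, 37°C. Incubation 1 h; nonspecific binding 10 µM 5-HT (haloperidol for D2L). Seven concentrations (10^-10–10^-4 M) in triplicate; filtration; Ki by Cheng-Prusoff; at least two experiments.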
# [4] = test system: Mus musculus; experiment: Anxiolytic-like activity in Swiss albino mouse assessed as number of punished crossings at 40 mg/kg, ip administered 60 mins prior to test and measured post 3 secs of electric shock by four-plate test (reference value: 3.8 to 4 /min); format: functional
# [5] = test system: Mus musculus; experiment: Antidepressant like activity in Swiss albino mouse assessed as immobility time at 20 mg/kg, ip administered 60 mins prior to test and measured last 4 mins of 6 mins test by forced swimming test (reference value: 159.78 to 183.56 secs); format: functional
# [6] = test system: Mus musculus; experiment: Antidepressant like activity in Swiss albino mouse assessed as immobility time at 5 mg/kg, ip administered 60 mins prior to test and measured last 4 mins of 6 mins test by forced swimming test (reference value: 159.78 to 183.56 secs); format: functional
# [7] = test system: Mus musculus; experiment: Antidepressant like activity in Swiss albino mouse assessed as immobility time at 10 mg/kg, ip administered 60 mins prior to test and measured last 4 mins of 6 mins test by forced swimming test (reference value: 159.78 to 183.56 secs); format: functional
# [8] = test system: Mus musculus; experiment: Anxiolytic-like activity in Swiss albino mouse assessed as number of punished crossings at 20 mg/kg, ip administered 60 mins prior to test and measured post 3 secs of electric shock by four-plate test (reference value: 3.8 to 4 /min); format: functional
# [9] = test system: Mus musculus; experiment: Anxiolytic-like activity in Swiss albino mouse assessed as number of punished crossings at 10 mg/kg, ip administered 60 mins prior to test and measured post 3 secs of electric shock by four-plate test (reference value: 3.8 to 4 /min); format: functional
# [10] = test system: Mus musculus; experiment: Effect on spontaneous locomotor activity in Swiss albino mouse at 20 mg/kg, ip administered 60 mins prior to test and measured for 3 to 6 mins; format: ADME, organism-based; conditions: in vivo
# Method in brief: (§1)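 Male Swiss Albino mice given compound or vehicle (1% Tween 80, 10 ml/kg) i.p. 60 min before test. Each mouse placed alone in a cage for 30 min habituation. Ambulation (photobeam channel crossings) then recorded over a 3–6 min session. Means ± SEM.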
# [11] = test system: Mus musculus; experiment: Anxiolytic-like activity in Swiss albino mouse assessed as number of punished crossings at 5 mg/kg, ip administered 60 mins prior to test and measured post 3 secs of electric shock by four-plate test (reference value: 3.8 to 4 /min); format: functional
# [12] = test system: Mus musculus; experiment: Antidepressant like activity in Swiss albino mouse assessed as decrease in immobility time at 10 mg/kg, ip administered 60 mins prior to test and measured last 4 mins of 6 mins test by forced swimming test relative to control; format: functional; parameters: scale not given: the % may be the effect or the level left
# [13] = test system: Mus musculus; experiment: Effect on spontaneous locomotor activity in Swiss albino mouse at 10 mg/kg, ip administered 60 mins prior to test and measured for 3 to 6 mins; format: ADME, organism-based; conditions: in vivo; method in brief: as §1
# 5-hydroxytryptamine receptor 7, sequence (P34969 whole entry): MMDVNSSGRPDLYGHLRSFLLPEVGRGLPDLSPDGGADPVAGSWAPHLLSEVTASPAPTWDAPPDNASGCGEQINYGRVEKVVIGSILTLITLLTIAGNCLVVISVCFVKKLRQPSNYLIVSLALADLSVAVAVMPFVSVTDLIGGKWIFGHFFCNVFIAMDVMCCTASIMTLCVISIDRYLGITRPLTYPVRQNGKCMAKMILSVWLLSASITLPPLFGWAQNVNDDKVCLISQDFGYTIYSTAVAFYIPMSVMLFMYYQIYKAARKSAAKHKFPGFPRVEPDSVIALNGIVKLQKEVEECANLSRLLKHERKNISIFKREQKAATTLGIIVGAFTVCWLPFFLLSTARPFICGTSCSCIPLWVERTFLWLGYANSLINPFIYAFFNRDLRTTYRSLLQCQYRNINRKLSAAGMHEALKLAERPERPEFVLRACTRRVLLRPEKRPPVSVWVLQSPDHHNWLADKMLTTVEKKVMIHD
compound,measurement,setting,value
CC1(c2ccc(Cl)cc2)NC(=O)N(CC(O)CN2CCN(c3ccccc3C#N)CC2)C1=O.Cl (racemic),Ki,[1],305 nM
same,Ki,[2],9 nM
same,Ratio Ki,[3],140 to 190
CC1(c2ccc(Br)cc2)NC(=O)N(CC(O)CN2CCN(c3ccccc3C#N)CC2)C1=O.Cl (racemic),Activity,[4],4.3 min⁻¹
same,Ki,[1],140 nM
same,Time,[5],55.33 s
same,Time,[6],156.33 s
same,Ki,[2],7 nM
same,Time,[7],136.63 s
same,Activity,[8],3.7 min⁻¹
same,Activity,[9],3.9 min⁻¹
same,Activity,[10],Non-Toxic
COc1ccccc1N1CCN(CC(O)CN2C(=O)NC(C)(c3ccc(Br)cc3)C2=O)CC1.Cl (racemic),Activity,[11],3.1 min⁻¹
same,Ki,[1],85 nM
same,Time,[5],91.13 s
same,Time,[6],184.22 s
same,Ki,[2],10 nM
same,Activity,[12],50%
same,Time,[7],179.44 s
same,Activity,[8],2.2 min⁻¹
same,Activity,[9],3.1 min⁻¹
same,Activity,[13],Non-Toxic
